Results published in ChEMBL document CHEMBL1212869, “Anti-HIV and antiplasmodial activity of original flavonoid derivatives” (Bioorg Med Chem, 2010).

What was measured:
THP-1 = test: Cytotoxicity against human THP1 cells using propidium iodide staining after 72 hrs by flow cytometry; type: cell-based; conditions: THP-1, 72 h
Plasmodium falciparum = test: Antiplasmodial activity against chloroquine-resistant Plasmodium falciparum W2 infected in human A+ erythrocytes assessed as inhibition of parasite proliferation after 48 hrs; type: functional, organism-based; conditions: W2, 48 h
Procedure, shortened: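 W2 parasites were cultured in RPMI 1640 with 25 mM HEPES, 25 mM NaHCO3 and 10% A+ human serum at 2.5% hematocrit, at 37 °C under 10% O2/6% CO2/84% N2. After 48 h exposure without medium change, cells were stained with hydroethidine (0.05 mg/mL in PBS, 20 min, dark, 37 °C). Parasitaemia was read by flow cytometry. IC50 came from three independent experiments.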

[1] = Cytotoxicity against human MT4 cells after 4 days by MTT assay; type: cell-based
Procedure, shortened: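 Uninfected MT-4 cells were run in parallel with the antiviral test under the same conditions: 10⁵ cells/mL, serial compound dilutions from DMSO stocks, 4 days at 37 °C. Viability was read by MTT. CC50 is the concentration that lowers viability of uninfected cells by 50%.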

[2] = tested on: Human immunodeficiency virus 1; test: Antiviral activity against HIV1 3B infected in human MT4 cells assessed as inhibition of virus-induced cytopathic effect after 4 days by MTT assay; type: functional, organism-based; conditions: Human immunodeficiency virus 1, 3B, MT4, 96 h
[3] = tested on: Human immunodeficiency virus 2; test: Antiviral activity against HIV2 ROD infected in human MT4 cells assessed as inhibition of virus-induced cytopathic effect after 4 days by MTT assay; type: functional, organism-based; conditions: Human immunodeficiency virus 2, ISOLATE ROD, MT4, 96 h
[4] = Selectivity index, ratio of IC50 for human THP1 cells to IC50 for chloroquine-resistant Plasmodium falciparum W2; type: toxicity, cell-based, THP-1; conditions: read-out: Selectivity Index

Compound | IC50 (THP-1) [µM] | IC50 (Plasmodium falciparum) [µM] | CC50 at 96 h [1] [µM] | IC50 [2] [µM] | IC50 [3] [µM] | selectivity ratio [4]
Nc1ccc2oc(-c3ccccc3)c(O)c(=O)c2c1 | 27 | > 27 | 216 | 216 | 216 | 
Nc1ccc2oc(-c3cccc(C(F)(F)F)c3)c(O)c(=O)c2c1 | 2 | > 2 | 8.1 | 8.1 | 8.1 | 
Nc1ccc2oc(-c3ccc(C(F)(F)F)cc3)c(O)c(=O)c2c1 | > 125 | > 50 | 3.9 | 3.9 | 3.9 | 
COc1cccc(-c2oc3ccc(NC(C)=O)cc3c(=O)c2OC)c1 | 5 | > 5 | 369 | 369 | 369 | 
COc1ccccc1/C=C/C(=O)c1cc(NC(C)=O)ccc1O | > 125 | 13.4 | 37.8 | 37.8 | 37.8 | > 9.3
COc1cccc(/C=C/C(=O)c2cc(NC(C)=O)ccc2O)c1 | 93.7 | 13.2 | 40 | 40 | 40 | 7.1
COc1ccc(/C=C/C(=O)c2cc(NC(C)=O)ccc2O)cc1 | 59.2 | 6.7 | 38.7 | 38.7 | 38.7 | 8.8
CC(=O)Nc1ccc(O)c(C(=O)/C=C/c2ccccc2F)c1 | > 125 | 12.3 | 33.8 | 33.8 | 33.8 | > 10.2
CC(=O)Nc1ccc(O)c(C(=O)/C=C/c2cccc(C(F)(F)F)c2)c1 | 8.4 | 11.3 | 32.1 | 32.1 | 32.1 | 
CC(=O)Nc1ccc2oc(-c3ccccc3)cc(=O)c2c1 | 97 | > 50 | 184 | 184 | 184 | 
COc1ccccc1-c1cc(=O)c2cc(NC(C)=O)ccc2o1 | 50 | > 50 | 226 | 226 | 226 | 
COc1cccc(-c2cc(=O)c3cc(NC(C)=O)ccc3o2)c1 | 10 | > 10 | > 404 | > 404 | > 404 | 
COc1ccc(-c2cc(=O)c3cc(NC(C)=O)ccc3o2)cc1 | 74 | > 50 | 226 | 226 | 226 | 
CC(=O)Nc1ccc2oc(-c3ccc(F)cc3)cc(=O)c2c1 | 22 | > 22 | 203 | 203 | 203 | 
CC(=O)Nc1ccc2oc(-c3cccc(C(F)(F)F)c3)cc(=O)c2c1 | 50 | 50 | 10 | 10 | 10 | 
CC(=O)Nc1ccc2oc(-c3ccc(C(F)(F)F)cc3)cc(=O)c2c1 | 10 | > 10 | 330 | 330 | 330 | 
Nc1ccc2oc(-c3ccccc3F)cc(=O)c2c1 | 44 | > 44 | 283 | 284 | 283 | 
Nc1ccc2oc(-c3ccc(F)cc3)cc(=O)c2c1 | 10 | > 10 | 264 | 264 | 264 | 

Compound | IC50 (THP-1) [µM] | IC50 (Plasmodium falciparum) [µM] | CC50 at 96 h [1] [µM] | IC50 [2] [µM] | IC50 [3] [µM] | selectivity ratio [4]
Nc1ccc2oc(-c3cccc(C(F)(F)F)c3)cc(=O)c2c1 | 34 | > 34 | 138 | 138 | 138 | 
Nc1ccc2oc(-c3ccc(C(F)(F)F)cc3)cc(=O)c2c1 | 1.9 | > 1.9 | 273 | 273 | 273 | 
CC(=O)Nc1ccc2oc(-c3ccccc3)c(O)c(=O)c2c1 | 36 | > 36 | 64.7 | 64.7 | 64.7 | 
COc1cccc(-c2oc3ccc(NC(C)=O)cc3c(=O)c2O)c1 | 50 | 50 | 33.3 | 33.3 | 33.3 | 
COc1ccc(-c2oc3ccc(NC(C)=O)cc3c(=O)c2O)cc1 | 9 | > 9 | 98.7 | 98.7 | 98.7 | 
CC(=O)Nc1ccc2oc(-c3ccccc3F)c(O)c(=O)c2c1 | 47 | > 47 | 171 | 171 | 171 | 
CC(=O)Nc1ccc2oc(-c3cccc(F)c3)c(O)c(=O)c2c1 | 36 | > 36 | 26.5 | 26.5 | 26.5 | 
CC(=O)Nc1ccc2oc(-c3ccc(F)cc3)c(O)c(=O)c2c1 | 26 | > 26 | 34.1 | 34.1 | 34.1 | 
CC(=O)Nc1ccc2oc(-c3cccc(C(F)(F)F)c3)c(O)c(=O)c2c1 | 1 | > 1 | 5.7 | 5.7 | 5.7 | 
CC(=O)Nc1ccc2oc(-c3ccc(C(F)(F)F)cc3)c(O)c(=O)c2c1 | > 50 | > 50 | 7.3 | 7.3 | 7.3 | 
COc1cccc(-c2oc3ccc(N)cc3c(=O)c2O)c1 | 2 | > 2 | 40.8 | 40.8 | 40.8 | 
COc1ccc(-c2oc3ccc(N)cc3c(=O)c2O)cc1 | 29 | > 29 | 239 | 239 | 239 | 
Nc1ccc2oc(-c3ccccc3F)c(O)c(=O)c2c1 | 38 | > 38 | 44.5 | 44.5 | 44.5 | 
Nc1ccc2oc(-c3cccc(F)c3)c(O)c(=O)c2c1 | 30 | > 30 | 35.3 | 35.3 | 35.3 | 
Nc1ccc2oc(-c3ccc(F)cc3)c(O)c(=O)c2c1 | 4 | > 4 | 92.6 | 92.6 | 92.6 | 
CC(=O)Nc1ccc(O)c(C(=O)/C=C/c2ccccc2)c1 | 85.5 | 15.9 | 49.4 | 49.8 | 49.8 | 5.4
Nc1ccc2oc(-c3ccccc3)cc(=O)c2c1 [6-AMINOFLAVONE] | 36 | > 36 | 209 | 209 | 209 | 
COc1cccc2c1C(=O)c1c(O)c3c(c(O)c1C2=O)C[C@@](O)(C(=O)CO)C[C@@H]3O[C@H]1C[C@H](N)[C@H](O)[C@H](C)O1 [DOXORUBICIN] | 0.07 |  |  |  |  | 
